This passage reports Activity and IC50 results from ChEMBL document CHEMBL4392872, “Phomanolides C-F from a Phoma sp.: Meroterpenoids Generated via Hetero-Diels-Alder Reactions” (J Nat Prod, 2019).

By pIC50 is commonly meant −log10 of the IC50, conventionally taken in molar units.

pIC50: −log10 of the molar value. Calls of active or inactive are those of the source. The rule behind the calls is not given here.

Common to all, as to type: functional, cell-based
Test [1] concerns HeLa. Description: Cytotoxicity against human HeLa cells at 50 uM measured after 48 hrs by MTS assay.
The test system of test [2] is U-251. Description: Cytotoxicity against human U251 cells at 50 uM measured after 48 hrs by MTS assay. Background: Formazan colour is commonly taken as a measure of viable cells.
In test [3] the test system is SH-SY5Y. Description: Cytotoxicity against human SH-SY5Y cells at 50 uM measured after 48 hrs by MTS assay.
For test [4], the system named is MCF7. In words: Cytotoxicity against human MCF7 cells at 50 uM measured after 48 hrs by MTS assay.
Test [5] relates to H4. In words: Cytotoxicity against human H4 cells at 50 uM measured after 48 hrs by MTS assay.
Test [6] deals with HeLa. Description: Cytotoxicity against human HeLa cells measured after 48 hrs by MTS assay. Summed up: (§1)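 Cells seeded at 1.0 × 10^4 per well and allowed to attach overnight. Medium then replaced with medium holding the test compound, positive control cisplatin, or 0.1% DMSO vehicle. Incubated 48 h at 37 °C, 5% CO2. MTS added and incubated 90 min at 37 °C in the dark, then OD read at 490 nm. Triplicate wells per concentration; each test run three times.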

Test [7] concerns SH-SY5Y. In words: Cytotoxicity against human SH-SY5Y cells measured after 48 hrs by MTS assay. The method in brief: as §1
For test [8], the system named is U-251. Description: Cytotoxicity against human U251 cells measured after 48 hrs by MTS assay. As to conditions: U-251, 48 h. The method in brief:
as §1

Test [9] concerns MCF7. In words: Cytotoxicity against human MCF7 cells measured after 48 hrs by MTS assay. The conditions noted are these: MCF7, 48 h. The method in brief: as §1
The test system of test [10] is H4. Description: Cytotoxicity against human H4 cells measured after 48 hrs by MTS assay. As to conditions: H4, 48 h. Summed up:
as §1

`CC1=CC(=O)O[C@@]23CC(=O)O[C@@]12C[C@H]1C[C@H](O)[C@@]2(C)Oc4cc(O)cc(C)c4C[C@H]2CC(C)(C)/C=C/C[C@]1(C)O3`: the result in test [1], in [2], in [3], in test [4] and in test [5] was inactive.
In the case of `CC1=CC(=O)O[C@@]23CC(=O)O[C@@]12C[C@H]1C[C@H](O)/C(C)=C\CC(C)(C)/C=C/C[C@]1(C)O3`, the result in [1], in test [2], in test [3], in [4] and in test [5] was inactive.
As for `Cc1cc(O)cc2c1C[C@H]1CC(C)(C)/C=C/C[C@]3(C)OC4=CC(=O)O[C@]5(C)CC(=O)O[C@]45C[C@H]3C[C@H](O)[C@@]1(C)O2`, the pIC50 was 4.30 in test [6] and 4.08 in test [7].
As to `CC1=CC(=O)O[C@@]23CC(=O)O[C@@]12C[C@H]1C[C@H](O)[C@@]2(C)Oc4cc(O)c(=O)cc(C)c4C[C@H]2CC(C)(C)/C=C/C[C@]1(C)O3`, the pIC50 in test [8] is 4.41; in test [7], 3.88; in test [9], 4.16; in [10] it was 4.35.
